According to ChEMBL document CHEMBL1138854, “Synthesis and antitumor activity of guanylhydrazones from 6-(2,4-dichloro-5-nitrophenyl)imidazo[2,1-b]thiazoles and 6-pyridylimidazo[2,1-b]thiazoles(1)” (2006):
“And” between values parts separate entries of the source, which are not always exact repeats. Equal entries are not always repeated.

assay: Antitumor activity against renal cell lines of the NCI60 panel; type: functional, Homo sapiens
Procedure, shortened: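 Run by NCI in the 60-cell-line panel (details in Supporting Information). Highest concentration 10^-4 M unless noted (one case 10-2.6 M). Values expressed as -log molar concentration giving 50% growth inhibition (pGI50), total cytostasis (pTGI) or 50% cell kill (pLC50); only values >4.00 reported; mean graph midpoint is the calculated panel mean.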

| Structure (SMILES) | LC50 |
| --- | --- |
| N=C(N)N/N=C/c1c(-c2cc([N+](=O)[O-])c(Cl)cc2Cl)nc2n1CCS2 | 5.25 µM |
| Cc1sc2nc(-c3cc([N+](=O)[O-])c(Cl)cc3Cl)c(/C=N/NC(=N)N)n2c1C | 36.3 µM and 85.1 µM |
| CCc1cn2c(/C=N/NC(=N)N)c(-c3cc([N+](=O)[O-])c(Cl)cc3Cl)nc2s1 | 3.02 µM and 6.46 µM |
| Cc1sc2nc(-c3ccccn3)c(/C=N/NC(=N)N)n2c1C | 57.5 µM |
| N=C(N)N/N=C/c1c(-c2ccc(Cl)c([N+](=O)[O-])c2)nc2n1CCS2 | 28.2 µM and 64.6 µM |
| CCCc1cn2c(/C=N/NC(=N)N)c(-c3cc([N+](=O)[O-])c(Cl)cc3Cl)nc2s1 | 5.37 µM |
| Cc1cn2c(/C=N/NC(=N)N)c(-c3ccncc3)nc2s1 | 72.4 µM |
| Cc1cn2c(/C=N/NC(=N)N)c(-c3cccnc3)nc2s1 | 27.5 µM and 61.7 µM |
| N=C(N)N/N=C/c1c(-c2ccccn2)nc2sc(Cl)cn12 | 28.8 µM |
| Cc1csc2nc(-c3cc([N+](=O)[O-])c(Cl)cc3Cl)c(/C=N/N=C(N)N)n12 | 64.6 µM |
| Cc1cn2c(/C=N/NC(=N)N)c(-c3ccccn3)nc2s1 | 19.5 µM and 53.7 µM |
| N=C(N)N/N=C/c1c(-c2cccnc2)nc2sc(Cl)cn12 | 69.2 µM |
| N=C(N)N/N=C/c1c(-c2ccncc2)nc2sc(Cl)cn12 | 15.8 µM and 44.7 µM |
| N=C(N)N/N=C/c1c(-c2cc([N+](=O)[O-])c(Cl)cc2Cl)nc2sc(Cl)cn12 | 97.7 µM |
| N=C(N)N/N=C/c1c(-c2cc([N+](=O)[O-])c(Cl)cc2Cl)nc2sccn12 | 4.47 µM and 24 µM |
